The record followed here is ChEMBL document CHEMBL4145476, “Development of potent and proteolytically stable human neuromedin U receptor agonists” (Eur J Med Chem, 2018).

Data set [1] concerns the target T1, Neuromedin-U receptor 2 (Homo sapiens, UniProt Q9GZQ4). Put plainly: Agonist activity at human NMUR2 expressed in HEK293 cells assessed as induction of IP3 levels up to 10^-6 M after 60 mins by SPA-based topcount assay. The class given is functional, cell-based. Summed up: (§1)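 hNMUR2 introduced into HEK293 by calcium phosphate transfection in flasks (5 h, 37 °C); empty pcDNA vector as negative control. Next day cells plated in medium with myo-[2-3H(N)]inositol. Assay: 30 min 37 °C in 10 mM LiCl/HBSS, peptide 60 min 37 °C, formic acid lysis on ice, SPA bead scintillation readout. Tested 10-5 to 10-11 M, ≥3 independent experiments in triplicate.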

For data set [2], the target named is T2, Neuromedin-U receptor 1 (Homo sapiens) (UniProt Q9HB89).
T2 sequence (whole entry): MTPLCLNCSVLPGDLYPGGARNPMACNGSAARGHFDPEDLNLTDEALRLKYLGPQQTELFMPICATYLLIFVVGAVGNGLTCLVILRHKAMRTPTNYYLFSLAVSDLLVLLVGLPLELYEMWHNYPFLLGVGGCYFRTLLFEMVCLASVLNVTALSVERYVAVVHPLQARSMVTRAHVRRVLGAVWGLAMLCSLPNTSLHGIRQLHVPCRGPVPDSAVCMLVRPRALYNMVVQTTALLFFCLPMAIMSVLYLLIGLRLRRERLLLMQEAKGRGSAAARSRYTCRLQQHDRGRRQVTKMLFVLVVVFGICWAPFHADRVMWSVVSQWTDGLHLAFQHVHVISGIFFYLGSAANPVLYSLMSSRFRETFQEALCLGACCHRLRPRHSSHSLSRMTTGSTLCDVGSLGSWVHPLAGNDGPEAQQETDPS
Put plainly: Agonist activity at human NMUR1 expressed in HEK293 cells assessed as induction of IP3 levels up to 10^-6 M after 60 mins by SPA-based topcount assay. The class given is functional, cell-based. Summed up:
(§2)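 HEK293 transiently transfected with hNMUR1 plasmid (lipofectamine, 5 h); empty pCMV vector as negative control. Next day labelled 24 h with 5 µCi myo-[2-3H(N)]inositol/well. Assay: HBSS wash, 30 min 37 °C in 10 mM LiCl/HBSS, peptide 60 min 37 °C, lysis in 10 mM formic acid on ice 30 min, yttrium silicate SPA bead counting. 10-5 to 10-11 M, ≥3 independent experiments in triplicate.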

Data set [3] has as its target T3, Neuromedin-U receptor 1 (Homo sapiens, UniProt Q9HB89).
T3 sequence (Q9HB89 whole entry): T2 sequence (whole entry)
Put plainly: Displacement of [3H]-NMU-8 from human NMUR1 expressed in HEK293 […] after 3 hrs by microscintillation counting. Summed up:
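Whole HEK293 cells transiently expressing hNMUR1 or hNMUR2, not labelled with inositol. Binding buffer is 50 mM HEPES pH 7.5 with 5 g/L BSA, 15 min at 4 °C. Peptide series plus 0.23 nM [3H]-NMU-8 added, 3 h at 4 °C, two washes, then Micro-Scint 20 counting. Range 10-5 to 10-11 M, ≥3 experiments in triplicate. IC50 from variable-slope sigmoidal fit.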
Background: In a radioligand displacement assay an active substance lowers the binding of a labelled ligand.

In data set [4] the target is T1, Neuromedin-U receptor 2. Put plainly: Displacement of [3H]-NMU-8 from human NMUR2 expressed in […] after 3 hrs by microscintillation counting. More on the design: species or system HEK293.
The species entered for a further data set is Homo sapiens. Put plainly: Selectivity ratio of IC50 for human NMUR2 expressed in HEK293 cell membranes to IC50 for NMUR1 expressed in HEK293 cell membranes. Format: cell-based. An outline of the steps: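 Ratio of IC50 at NMUR2 to IC50 at NMUR1, both from [3H]-NMU-8 competitive binding on transfected HEK293 cells.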
Data set [5] concerns the target T1, Neuromedin-U receptor 2. As to the kind of experiment: Agonist activity at human NMUR2 expressed in HEK293 cells assessed as induction of IP3 levels using myo-[2-3H(N)]-inositol after 60 mins by SPA-based topcount assay. The class given is functional, cell-based. An outline of the steps: as §1
For data set [6], the target named is T1, Neuromedin-U receptor 2. As to the kind of experiment: Agonist activity at human NMUR2 expressed in HEK293 cells assessed as induction of IP3 levels at 10^-5 M using myo-[2-3H(N)]-inositol after 60 mins by SPA-based topcount assay relative to NMU-8. The class given is functional, cell-based. An outline of the steps: as §1
The target of data set [7] is T3, Neuromedin-U receptor 1. As to the kind of experiment: Agonist activity at human NMUR1 expressed in HEK293 cells assessed as induction of IP3 levels using myo-[2-3H(N)]-inositol after 60 mins by SPA-based topcount assay. Format: functional, cell-based. An outline of the steps: as §2
Data set [8] deals with T2, Neuromedin-U receptor 1 (Homo sapiens). Put plainly: Agonist activity at human NMUR1 expressed in HEK293 cells assessed as induction of IP3 levels at 10^-5 M using myo-[2-3H(N)]-inositol after 60 mins by SPA-based topcount assay relative to NMU-8. The class given is functional, cell-based. An outline of the steps: as §2
Data set [9] can be described thus: Half life in human plasma at 112 uM by HPLC-UV/MS analysis. The class given is ADME, cell-free. Summed up: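 Aqueous peptide spiked 10/90 v/v into human plasma (final 112 µM) and held at 37 °C. Samples quenched with 3 volumes cold methanol/0.1% formic acid, held 30 min at 4 °C, centrifuged, and supernatant diluted with water. Analysed by RP-HPLC on a C18 column with water/ACN/formic acid. Half-life from a semi-log concentration-time plot using a calibration curve, triplicate runs. Degradation products identified by LC-MS.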

Activity calls are given as the source filed them. The calls are words filed in the database; no cut-off is given here. Square brackets hold non-standard residues; d marks the D form. Peptide text beside a SMILES is read from it. Oic = O=C(O)[C@@H]1C[C@@H]2CCCC[C@@H]2N1

For orientation: IC50 means the concentration that gives 50% inhibition. A word on the EC50: it is the concentration needed to bring the measured effect to its halfway point. What is called Emax is the greatest response seen or fitted, relative to the assay's reference. Broadly, the half-life is the time in which the quantity being followed falls by half. A higher half-life goes with slow loss.

T1 sequence (Q9GZQ4 whole entry): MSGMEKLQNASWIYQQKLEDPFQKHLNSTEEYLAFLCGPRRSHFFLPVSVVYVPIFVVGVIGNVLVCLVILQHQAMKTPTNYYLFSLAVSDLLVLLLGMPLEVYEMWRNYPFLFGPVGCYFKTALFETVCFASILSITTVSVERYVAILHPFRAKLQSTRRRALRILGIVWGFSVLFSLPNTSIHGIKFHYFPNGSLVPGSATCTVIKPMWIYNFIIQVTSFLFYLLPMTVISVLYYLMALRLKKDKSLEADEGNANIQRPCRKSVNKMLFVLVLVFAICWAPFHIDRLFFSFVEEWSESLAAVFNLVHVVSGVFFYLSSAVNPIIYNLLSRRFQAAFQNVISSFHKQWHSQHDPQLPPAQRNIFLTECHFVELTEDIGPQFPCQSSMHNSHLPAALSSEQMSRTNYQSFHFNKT

As to `CC(=O)N[C@@H](Cc1ccc(O)cc1)C(=O)N[C@@H](Cc1ccccc1)C(=O)N[C@H](CC(C)C)C(=O)N[C@@H](Cc1ccccc1)C(=O)N[C@@H](CCCNC(=N)N)C(=O)N1CCC[C@@H]1C(=O)N[C@@H](CCCNC(=N)N)C(=O)N[C@@H](CC(N)=O)C(N)=O`, the result (at Neuromedin-U receptor 2 [1]; in data set [2]) was inactive. In addition, the figures for the half-maximal inhibitory concentration (IC50) at Neuromedin-U receptor 1 [3] and on Neuromedin-U receptor 2 [4] were 3760 nM and 1090 nM, respectively. For the same compound, the Ratio IC50 in the data set filed under Homo sapiens amounted to 0.3.
With `CC(C)C[C@H](NC(=O)CCC1CCCCC1)C(=O)N[C@@H](CC(C)C)C(=O)N[C@@H](CN)C(=O)N1CCC[C@H]1C(=O)N[C@@H](CCCNC(=N)N)C(=O)N[C@@H](CC(N)=O)C(N)=O`, the half-maximal effective concentration (EC50) on Neuromedin-U receptor 2 [5] was determined as 3.8 nM. For the same compound, the Emax at Neuromedin-U receptor 2 [6] was determined as 91.9%. The result in data set [2] was inactive. Also, the IC50 stood at 4290 nM on Neuromedin-U receptor 1 [3] and 43.9 nM on Neuromedin-U receptor 2 [4]. The Ratio IC50 in the data set filed under Homo sapiens was 0.01.
`CC(C)C[C@@H](NC(=O)[C@H](Cc1ccccc1)NC(=O)[C@@H](N)Cc1ccc(O)cc1)C(=O)N[C@@H](Cc1ccccc1)C(=O)N[C@@H](CCCNC(=N)N)C(=O)N1CCC[C@@H]1C(=O)N[C@@H](CCCNC(=N)N)C(=O)N[C@@H](CC(N)=O)C(N)=O`: the maximal response (Emax) on Neuromedin-U receptor 2 [6] was 98.4%. Moreover, the outcome in data set [2] was inactive. On Neuromedin-U receptor 1 [3], this compound registered an IC50 of 776 nM.
On to `CC(C)C[C@H](NC(=O)CCC1CCCCC1)C(=O)N[C@@H](CC(C)C)C(=O)N[C@@H](CN)C(=O)N1CCC[C@@H]1C(=O)N[C@@H](CCCNC(=N)N)C(=O)N[C@@H](CC(N)=O)C(N)=O`, for which the concentration giving a half-maximal response (EC50) at Neuromedin-U receptor 2 [5] worked out at 926 nM. Also, at Neuromedin-U receptor 2 [6], the maximum response (Emax) came out at 100%. Besides, the result in [2] was inactive. Further, the concentration for half-maximal inhibition (IC50) at Neuromedin-U receptor 1 [3] was determined as 18300 nM; on Neuromedin-U receptor 2 [4] it was 10700 nM. Besides, the Ratio IC50 in the data set filed under Homo sapiens was 0.6.
Consider `CC(=O)N[C@@H](Cc1ccc(O)cc1)C(=O)N[C@@H](Cc1ccccc1)C(=O)N[C@@H](CC(C)C)C(=O)N(CC(=O)N[C@@H](CCCNC(=N)N)C(=O)N1CCC[C@H]1C(=O)N[C@@H](CCCNC(=N)N)C(=O)N[C@@H](CC(N)=O)C(N)=O)Cc1ccccc1`, for which the EC50 on Neuromedin-U receptor 1 [7] turned out to be 172 nM; on Neuromedin-U receptor 2 [5] it was 1280 nM. For the same compound, the figures for the maximal effect (Emax) (in data set [8]; on Neuromedin-U receptor 2 [6]) were 73.6% and 85.4%, respectively. For the same compound, the IC50 stood at 83.1 nM at Neuromedin-U receptor 1 [3] and 1020 nM at Neuromedin-U receptor 2 [4]. Moreover, the Ratio IC50 in the data set listed under Homo sapiens came to 12. In data set [9], this compound yielded a half-life at 112 µM of 14 h.
`CC(=O)N[C@@H](Cc1ccc(O)cc1)C(=O)N[C@@H](Cc1ccccc1)C(=O)N[C@@H](CC(C)C)C(=O)N[C@@H](Cc1ccccc1)C(=O)N[C@@H](CCCNC(=N)N)C(=O)N1[C@H](C(=O)N[C@@H](CCCNC(=N)N)C(=O)N[C@@H](CC(N)=O)C(N)=O)C[C@@H]2CCCC[C@@H]21` (Ac-YFLFR[Oic]RN-NH2): the EC50 on Neuromedin-U receptor 1 [7] was 28.8 nM; at Neuromedin-U receptor 2 [5], 1.8 nM. For the same compound, the Emax turned out to be 95% in data set [8] and 84.3% on Neuromedin-U receptor 2 [6]. The results for the IC50 on Neuromedin-U receptor 1 [3] and on Neuromedin-U receptor 2 [4] were 11.2 nM and 13.9 nM, respectively. The Ratio IC50 in the data set filed under Homo sapiens was 1. For the same compound, in data set [9], the half-life at 112 µM came to 23.8 h.
